H69AR growth 86K: blocks growth of human H69AR lung tumor cells. H69AR lung tumor viability, ATP luminescence, 72 h; stronger effect = lower value. viability, % at 10 µM. 85,000 tested, 6% active. AID 598;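 active = viability at or below 40%; inactive = viability above 40%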;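 note: multidrug resistant small cell line overexpressing MRP-1 efflux transporter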
Fibroblast inh: blocks proliferation of human lung fibroblasts; LL 47 human lung fibroblast viability, ATP luminescence; stronger effect = lower value; viability, % at 10 µM; 85,000 tested, 1.1% active; AID 719;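 active = viability at or below 50% in the single dose screen; inactive = viability above 50%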;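 note: compound exposure lasted 72 h before the ATP readout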
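Signal: luminescent ATP detection, CellTiter-Glo; assay system: LL 47 human lung fibroblasts; input: 1,150 cells/well; incubation: overnight cell rest, 72 h compound treatment at 37 °C; measure: % viability versus median cells-only luminescence; medium: IMEM growth medium with 15% fetal bovine serum; dosing: compound addition at 0.1% DMSO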
HCT116 PTEN-null: suppresses growth of cells with PTEN deletion; HCT116 PTEN-null viability, CellTiter-Glo, 60 h; stronger effect = lower value; viability, % at 10 µM; 140,000 tested, 1.2% active; AID 827;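 active = viability at or below a set limit, 4 SD under the median of all tested compounds, cut at about 3.7% in these data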;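 note: PTEN knockout HCT116 line with beta catenin targeted HCT116 as companion control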
bCat KO growth: beta-catenin-lacking colon tumor cell growth suppression | HCT116 beta-catenin knockout viability, CellTiter-Glo, 60 h; stronger effect = lower value | viability, % at 10 µM | AID 818 | 140,000 tested, 1.5% active;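 active = viability at or under a set limit, the compound median less 4 SD, cut at about 6% in these data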
HUVEC prolif 384: inhibitors of human endothelial cell proliferation. viability, % at 10 µM (by protocol). 86,000 tested, 1.1% active. AID 648. HUVEC proliferation, CellTiter-Glo luminescence, 72 h; stronger effect = lower value;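 active = viability at or below 30%; inactive = viability above 30%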
Hits are given with their value. The entries come from a sample that favours hits as a whole.

Results for COC(=O)c1ccc2c(c1O)C(=O)c1ccccc1C2=O ?
HCT116 PTEN-null: 2.8; bCat KO growth: 4.5

How did CC1CCN(CCCCOc2ccccc2[N+](=O)[O-])CC1 do in these assays?
HCT116 PTEN-null: inactive; bCat KO growth: inactive

Results for Cc1nn(-c2ccccn2)c2c1-c1nc(N3CCOCC3)ncc1CC2 ?
H69AR growth 86K: 10.1; Fibroblast inh: inactive; HCT116 PTEN-null: inactive; bCat KO growth: inactive; HUVEC prolif 384: inactive

How did COCCNC(=O)CCSc1nc(-c2ccc(OC)cc2)cc(C(F)(F)F)n1 do in these assays?
H69AR growth 86K: inactive; Fibroblast inh: inactive; HCT116 PTEN-null: inactive; bCat KO growth: inactive; HUVEC prolif 384: inactive

What do the screens show for `FC(F)(F)c1cccc(Sc2nc(-c3ccccc3)nnc2C(F)(F)F)c1`?
HCT116 PTEN-null: inactive; bCat KO growth: 5.3

What do the screens show for `CC(C)(C)c1ccc(C2(C)NC(=O)N(CC(=O)c3ccc[nH]3)C2=O)cc1` (centres undefined)?
H69AR growth 86K: 26.7; Fibroblast inh: inactive; HCT116 PTEN-null: inactive; bCat KO growth: inactive; HUVEC prolif 384: inactive

How did CCCCn1c(SCC(=O)c2ccc(OC)cc2OC)nc2cc(S(N)(=O)=O)ccc21 do in these assays?
H69AR growth 86K: inactive; Fibroblast inh: inactive; HCT116 PTEN-null: inactive; bCat KO growth: inactive; HUVEC prolif 384: inactive

How did COc1cccc(NC(=O)COC(=O)c2cccnc2)c1 do in these assays?
H69AR growth 86K: inactive; Fibroblast inh: inactive; HCT116 PTEN-null: inactive; bCat KO growth: inactive; HUVEC prolif 384: inactive

How did COC(=O)C1=C(C)NC(C)=C(C(=O)OC)C1c1cc2ccc(C)cc2[nH]c1=O do in these assays?
H69AR growth 86K: 20; Fibroblast inh: inactive; HCT116 PTEN-null: inactive; bCat KO growth: inactive; HUVEC prolif 384: inactive

What do the screens show for `CCCCCCCn1c(=N)n(CC(=O)c2ccco2)c2ccccc21`?
H69AR growth 86K: 24; Fibroblast inh: inactive; HCT116 PTEN-null: 2.0; bCat KO growth: 4.7; HUVEC prolif 384: inactive

What do the screens show for `Fc1ccccc1-c1nc(NCCCN2CCOCC2)c2ccccc2n1`?
H69AR growth 86K: inactive; Fibroblast inh: inactive; HCT116 PTEN-null: inactive; bCat KO growth: inactive; HUVEC prolif 384: inactive

How did O=c1[nH]c(=O)n(Cc2ccco2)c2c1C(C(F)(F)F)(C(F)(F)F)N=C(C1CCCCC1)N2 do in these assays?
H69AR growth 86K: inactive; Fibroblast inh: inactive; HCT116 PTEN-null: inactive; bCat KO growth: inactive; HUVEC prolif 384: inactive

How did CCOc1ccc2[nH]c(=O)c(CN(Cc3cccs3)Cc3nnnn3C(C)(C)C)cc2c1 do in these assays?
H69AR growth 86K: 7.3; Fibroblast inh: inactive; HCT116 PTEN-null: inactive; bCat KO growth: inactive; HUVEC prolif 384: inactive

What do the screens show for `O=C(CSc1nc2ncc(Br)cc2[nH]1)Nc1ccc2c(c1)OCO2`?
H69AR growth 86K: 2.5; Fibroblast inh: inactive; HCT116 PTEN-null: inactive; bCat KO growth: inactive; HUVEC prolif 384: inactive

What do the screens show for `CCOc1ccc2nc(SCC(=O)Nc3ccc4c(c3)OCCO4)[nH]c2c1`?
H69AR growth 86K: inactive; Fibroblast inh: inactive; HCT116 PTEN-null: inactive; bCat KO growth: inactive; HUVEC prolif 384: inactive

Results for Cc1sc2nc(C3CC3)nc(NCCNS(=O)(=O)c3ccccc3)c2c1C ?
H69AR growth 86K: 21.9; Fibroblast inh: inactive; HCT116 PTEN-null: inactive; bCat KO growth: inactive; HUVEC prolif 384: inactive

How did CCn1ncc([N+](=O)[O-])c1C(=O)N1CCCC1 do in these assays?
HCT116 PTEN-null: inactive; bCat KO growth: inactive

How did O=C(NCc1ccco1)c1cc2n(n1)C(C(F)(F)F)CC(c1ccc(Cl)c(Cl)c1)N2 (centres undefined) do in these assays?
H69AR growth 86K: 31; Fibroblast inh: inactive; HCT116 PTEN-null: inactive; bCat KO growth: inactive; HUVEC prolif 384: inactive

Results for Cc1ccccc1/C=N/Nc1ccnc2cc(Cl)ccc12 ?
HCT116 PTEN-null: inactive; bCat KO growth: inactive

What do the screens show for `C=CCn1c(SCC(=O)c2[nH]c(C)c(C(C)=O)c2C)nnc1-c1ccncc1`?
H69AR growth 86K: inactive; Fibroblast inh: inactive; HCT116 PTEN-null: inactive; bCat KO growth: inactive; HUVEC prolif 384: inactive

Results for Cc1nn(C(=O)c2cccs2)c(C)c1CN1C(=O)c2ccccc2C1=O ?
H69AR growth 86K: 21; Fibroblast inh: inactive; HCT116 PTEN-null: inactive; bCat KO growth: inactive; HUVEC prolif 384: inactive

Results for O=C1Nc2ccccc2N(O)N1c1ccc(S(=O)(=O)N2CCCCCC2)cc1 ?
HCT116 PTEN-null: inactive; bCat KO growth: inactive

What do the screens show for `CCC(C)c1ccc(-c2cc(C(=O)OCC(=O)Nc3cc(C)on3)c3ccccc3n2)cc1` (centres undefined)?
H69AR growth 86K: 9.5; Fibroblast inh: inactive; HCT116 PTEN-null: inactive; bCat KO growth: inactive; HUVEC prolif 384: inactive

How did COc1cccc(/C=N/n2c(N)nc3ccccc32)c1OC do in these assays?
H69AR growth 86K: inactive; Fibroblast inh: inactive; HCT116 PTEN-null: inactive; bCat KO growth: inactive; HUVEC prolif 384: inactive

Results for CN1CCc2c(C#N)c(N3CCCCC3)nc(NCc3ccccc3)c2C1 ?
H69AR growth 86K: 3.4; Fibroblast inh: inactive; HCT116 PTEN-null: 1.4; bCat KO growth: 1.0; HUVEC prolif 384: 10.7

What do the screens show for `COc1ccc(NC(=O)C2CCCN2S(=O)(=O)c2cccc3cccnc23)c(OC)c1` (centres undefined)?
H69AR growth 86K: inactive; Fibroblast inh: inactive; HCT116 PTEN-null: inactive; bCat KO growth: inactive; HUVEC prolif 384: inactive

Results for Cc1ccc(C(=O)O/N=C(\N)c2ccc(Br)cc2)cc1C ?
H69AR growth 86K: 28.4; Fibroblast inh: inactive; HCT116 PTEN-null: inactive; bCat KO growth: inactive; HUVEC prolif 384: inactive

How did O=C(Nc1ccc2oc(-c3cccc(F)c3)nc2c1)c1ccccc1F do in these assays?
H69AR growth 86K: inactive; Fibroblast inh: inactive; HCT116 PTEN-null: 2.4; bCat KO growth: inactive; HUVEC prolif 384: inactive

Results for N/C(=N\c1nc2c(c(=O)[nH]1)CCC2)Nc1ccccc1C(F)(F)F ?
HCT116 PTEN-null: inactive; bCat KO growth: inactive

What do the screens show for `O=C(Nc1nnc(-c2ccccc2)o1)c1nc2ccccc2s1`?
H69AR growth 86K: 29.1; Fibroblast inh: inactive; HUVEC prolif 384: inactive

How did CCOC(=O)c1ccc(Cn2c(-c3ccccc3)nnc2-c2ccccc2)o1 do in these assays?
H69AR growth 86K: 33; Fibroblast inh: inactive; HCT116 PTEN-null: inactive; bCat KO growth: inactive; HUVEC prolif 384: inactive

What do the screens show for `Oc1ccc(/C=N/n2c(-c3ccco3)csc2=Nc2cccnc2)c(O)c1`?
HCT116 PTEN-null: inactive; bCat KO growth: inactive

What do the screens show for `Cc1ccc(Nc2cc(C)nn2-c2nc(C)cc(C)n2)cc1`?
H69AR growth 86K: 13.5; Fibroblast inh: inactive; HCT116 PTEN-null: inactive; bCat KO growth: inactive; HUVEC prolif 384: inactive

How did CC(=O)c1ccc(S(=O)c2ccccc2)cc1 (centres undefined) do in these assays?
HCT116 PTEN-null: inactive; bCat KO growth: inactive

How did O=[N+]([O-])c1ccccc1CNC(Cc1ccccc1)c1ccccc1 (centres undefined) do in these assays?
H69AR growth 86K: inactive; Fibroblast inh: inactive; HCT116 PTEN-null: inactive; bCat KO growth: inactive; HUVEC prolif 384: inactive

What do the screens show for `CC1CN(S(=O)(=O)c2cccc(C(=O)OCC(=O)c3cccs3)c2)CC(C)O1` (centres undefined)?
H69AR growth 86K: inactive; Fibroblast inh: inactive; HCT116 PTEN-null: inactive; bCat KO growth: inactive; HUVEC prolif 384: inactive

What do the screens show for `C1=C(c2ccc(-c3ccccc3)cc2)Nc2ncnn2C1c1ccco1` (centres undefined)?
H69AR growth 86K: 18; Fibroblast inh: inactive; HCT116 PTEN-null: inactive; bCat KO growth: inactive; HUVEC prolif 384: inactive

What do the screens show for `O=C(N1CCN(c2ccccn2)CC1)N1c2ccccc2Sc2ccccc21`?
H69AR growth 86K: 34.2; Fibroblast inh: inactive; HCT116 PTEN-null: inactive; bCat KO growth: inactive; HUVEC prolif 384: 26.1

Results for O=C(Nc1cccc(NC(=O)c2ccc(-c3ccc(Br)cc3)o2)c1)c1ccco1 ?
H69AR growth 86K: 35.3; Fibroblast inh: inactive; HCT116 PTEN-null: inactive; bCat KO growth: inactive; HUVEC prolif 384: inactive
